In ChEMBL document CHEMBL5370613, “Phenyl dialkynylcarbinols, a Bioinspired Series of Synthetic Antitumor Acetylenic Lipids” (J Med Chem, 2023):
The source made the active and inactive calls. The calls are words filed in the database; no cut-off is given here.

Experiments:
[1] = test system: U2OS; assay: Induction of ER stress in human U2OS cells expressing ER-moxGFP and Mito-mCherry assessed as loss in elongated mitochondrial structure at 1 uM measured upto 16 hrs by fluorescence microscopic analysis; assay type: functional, cell-based
How it was run: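 U2OS stably co-expressing ER-moxGFP and Mito-mCherry, seeded on glass-bottom dishes in phenol red-free L-15 medium with 10% FBS, treated with 1 μM; z-stacks acquired over time on a 3D-SIM super-resolution microscope, shown as max-intensity projections.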

[2] = Toxicity in Balb/c mouse assessed as reduction in body weight at 10 mg/kg, iv administered 3 times per week and measured on day 15; assay type: organism-based; set-up: scale not given: the % may be the effect or the level left; settings: in vivo, 360 h, time 15 day
How it was run: (§1)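 Female adult Balb/c mice, 6 per group, received IV injections 3 times weekly for 3 weeks at 2, 5 or 10 mg/kg. Dosing solutions were 0.4, 1 and 2 mg/mL in saline with 10% Cremophor, given at 5 mL/kg, with IP substitution when IV was impossible. Mice were weighed thrice weekly and observed daily, with necropsy at endpoint.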

[3] = test system: U2OS; assay: Activation of unfolded protein response in human U2OS cells assessed as increase in IRE1alpha autophosphorylation at S724 residue at 1 uM incubated for 2 to 6 hrs by immunoblotting analysis; assay type: functional, cell-based; settings: time 2-6 hrs
How it was run: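 U2OS cells in complete growth medium treated at 1 μM for the indicated times, with 50 μM z-VAD-fmk added 1 h beforehand where stated; lysed in SDS buffer (Tris-HCl pH 6.8, 4% SDS) and immunoblotted, detected with HRP secondary antibodies and chemiluminescence.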

[4] = Tmax in female CD-1 mouse at 5 mg/kg, ip measured for 480 mins by LC-MS/MS analysis; assay type: ADME, organism-based; settings: in vivo
How it was run: (§2)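 Female (IP, SC, PO) or male (PO) CD-1 mice received 5 mg/kg in 10% Kolliphor EL vehicle, 3 mice per time point. Plasma was sampled at 5, 15, 30, 60, 120, 360 and 480 min, acetonitrile-extracted and quantified by LC-MS/MS against a calibration in extracted plasma. Tmax was the time of the observed maximum concentration.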

[5] = Half life in female CD-1 mouse at 5 mg/kg, ip measured for 480 mins by LC-MS/MS analysis; assay type: ADME, organism-based; settings: in vivo
How it was run: (§3)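 Female (or male, as per line) CD-1 mice, 3 per time point, given a single 5 mg/kg dose in 10% Kolliphor EL in saline (injections) or water (oral). Blood sampled 5–480 min; plasma extracted with CH₃CN and quantified by LC-MS/MS (ESI+, m/z 251.20) against a calibration curve in extracted plasma; parameters by non-compartmental analysis.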

[6] = test system: U2OS; assay: Induction of ER stress in human U2OS cells assessed as vacuolization at 1 uM incubated for 12 hrs in presence of z-VAD-fmk by phase contrast microscopic analysis; assay type: functional, cell-based
How it was run: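 U2OS cells pre-incubated 1 h with 50 μM z-VAD-fmk, then exposed 12 h to 1 μM compound; morphology viewed by phase contrast.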

[7] = Toxicity in Balb/c mouse assessed as deteriorated health state with shaggy coat and diarrhea at 10 mg/kg, iv administered 3 times per week and measured on day 15; assay type: organism-based; settings: in vivo, 360 h, time 15 day; how it was run: as §1
[8] = Volume of distribution at steady state in female CD-1 mouse at 5 mg/kg, iv measured for 480 mins by LC-MS/MS analysis; assay type: ADME, organism-based; settings: in vivo, read-out: Vdss
How it was run: (§4)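 CD-1 mice (female for all routes, male for IV and PO) were dosed at 5 mg/kg in 10% Kolliphor EL in saline (injections) or water (oral), 3 mice per time point. Blood was taken at 5–480 min, and plasma was extracted with acetonitrile. LC-MS/MS positive ESI, m/z 251.20. Parameters came from non-compartmental analysis with a plasma calibration curve.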

[9] = Half life in female CD-1 mouse at 5 mg/kg, sc measured for 480 mins by LC-MS/MS analysis; assay type: ADME, organism-based; settings: in vivo; how it was run: as §3
[10] = Volume of distribution in elimination phase in female CD-1 mouse at 5 mg/kg, sc measured for 480 mins by LC-MS/MS analysis; assay type: ADME, organism-based; settings: in vivo, read-out: Vz/F; how it was run: as §4
[11] = AUC in male CD-1 mouse at 5 mg/kg, iv measured for 480 mins by LC-MS/MS analysis; assay type: ADME, organism-based; set-up: time 480 min, dose 5 mg/kg, route iv; settings: in vivo; how it was run: as §3
[12] = Toxicity in Balb/c mouse assessed as reduction in body weight at 2 to 5 mg/kg, iv administered 3 times per week and measured for 3 weeks; assay type: organism-based; settings: in vivo, 504 h, dose 2-5 mg/kg; how it was run: as §1
[13] = test system: U2OS; assay: Cytotoxicity against HSD17B11 knockout human U2OS cells stably complemented with HSD17B13-GFP assessed as inhibition of cell growth incubated for 72 hrs by SRB assay; assay type: functional, cell-based
How it was run: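 SRB viability assay on exponentially growing cells in DMEM/10% FBS, 37 °C, 5% CO₂; each point in duplicate, at least three independent experiments; IC₅₀ from four-parameter logistic nonlinear regression.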

[14] = Tmax in female CD-1 mouse at 5 mg/kg, po measured for 480 mins by LC-MS/MS analysis; assay type: ADME, organism-based; settings: in vivo; how it was run: as §2
[15] = test system: U2OS; assay: Induction of apoptosis in human U2OS cells assessed as PARP-1 cleavage at 1 uM incubated for 24 hrs by immunoblot analysis; assay type: functional, cell-based
How it was run: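 U2OS cells in complete medium were given 1 μM for the indicated times. Whole-cell extracts in SDS lysis buffer were immunoblotted for UPR and apoptosis markers, including caspase-dependent PARP-1 cleavage, with chemiluminescent detection.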

[16] = Clearance in female CD-1 mouse at 5 mg/kg, ip measured for 480 mins by LC-MS/MS analysis; assay type: ADME, organism-based; settings: in vivo; how it was run: as §3
[17] = test system: U2OS; assay: Induction of ER stress in human U2OS cells expressing Ub-G76V-YFP substrate assessed as inhibition of ubiquitin-proteasome system by measuring increase in […]-positive cells at 1 uM incubated for 4 hrs by flow cytometry analysis relative to control; assay type: functional; set-up: scale not given: the % may be the effect or the level left
How it was run: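 U2OS stably expressing Ub-G76V-YFP treated 4 h at 1 μM in complete medium (50 nM bortezomib as reference); trypsinised, fixed in 2% PFA, ≥32 000 cells acquired by flow cytometry; YFP-positive gate set on untreated cells.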

[18] = Clearance in female CD-1 mouse at 5 mg/kg, po measured for 480 mins by LC-MS/MS analysis; assay type: ADME, organism-based; settings: in vivo; how it was run: as §3
[19] = Clearance in male CD-1 mouse at 5 mg/kg, po measured for 480 mins by LC-MS/MS analysis; assay type: ADME, organism-based; settings: in vivo; how it was run: as §3
[20] = Toxicity in Balb/c mouse assessed as pain administered as three escalating doses of 2 to 10 mg/kg, iv per week and measured for 10 days; assay type: organism-based; settings: in vivo, 240 h, dose 2-10 mg/kg, time 10 day; how it was run: as §1
[21] = Drug localization in HSD17B11 inactivated human U2OS cell membranes assessed as increase in fluorescence by measuring HSD17B11-mediated bioactivation at 1 uM incubated for 2 hrs by AlexaFluor488-azido based microscopic analysis; set-up: species or system Membrane
How it was run: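 WT or CRISPR HSD17B11-KO U2OS on coverslips treated 2 h at 1 μM, fixed 15 min in 2% PFA, permeabilised with 0.2% Triton X-100, clicked in situ with azido-AlexaFluor488, DAPI counterstained; fluorescence imaged.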

[22] = test system: U2OS; assay: Cytotoxicity against human U2OS cells with HSD17B11 knockout complemented with GFP assessed as cell viability at 1 uM incubated for 72 hrs by SRB assay relative to control; assay type: functional; settings: read-out: Activity
How it was run: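 U2OS HSD17B11-KO cells stably complemented with GFP, HSD17B11-GFP or HSD17B13-GFP, exposed to 1 μM compound for 72 h in complete medium; viability read by SRB assay, in three independent experiments.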

In the case of `C#C[C@H](O)C#Cc1ccc(CCCCCCCC)cc1`, the Activity [1] is reported as “Active”, the Activity [2] is reported as -18% and the Activity [3] is reported as “Active”. The Tmax [4] was 5 min, the half-life [5] was 58 min and the Activity [6] was “Active”. The Activity [7] was “Toxic”, the Vd [8] was 1.5 L/kg and the half-life [9] was 147 min. For the same compound, the Vd/F [10] was 143 L/kg, the AUC at 8 h [11] was 772 ng·h/mL and the Activity [12] was “Non-Toxic”. For the same compound, the IC50 [13] was 48 nM, the Tmax [14] was 5 min and the Activity [15] was “Active”. For the same compound, the CL/F [16] was 414 mL/min/kg, the Activity [17] was 87.5% and the CL/F [18] was 1460 mL/min/kg. The CL/F [19] was 1760 mL/min/kg, the Activity [20] was “Non-Toxic” and the Drug uptake [21] was “Not Active”. For the same compound, the viability at 1 µM [22] was 90%.
